Reference: ChEMBL document CHEMBL4014314, “Rational Design of Bisubstrate-Type Analogues as Inhibitors of DNA Methyltransferases in Cancer Cells” (J Med Chem, 2017)
Active and inactive are the calls of the source. No cut-off for these calls is given here.

Columns and labels:
[1] = species on record: Homo sapiens; assay: Inhibition of DNMT in human HCT116 cells assessed as demethylation of CDKN2A promoter at 100 nM after 3 days by COBRA analysis relative to control; type: cell-based
Summary of the method: (§1)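 HCT116 colon cancer cells in MEM with HEPES, L-glutamine and 10% FCS, 37 °C, 5% CO2; seeded 1 × 10^5/mL, treated for 3 or 7 days at 100 nM. Bisulfite-converted DNA amplified at the CDKN2A promoter, then digested with BsiEI at 60 °C for 90 min (COBRA); bands quantified on 2% agarose gel. Methylation given as ratio to untreated cells; at least two independent experiments, standard errors.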

[2] = species on record: Homo sapiens; assay: Inhibition of DNMT in human HCT116 cells assessed as induction of CDKN2A mRNA expression at 100 nM after 7 days by RT qPCR method relative to control; type: cell-based
Summary of the method: (§2)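 HCT116 cells seeded 1 × 10^5/mL and exposed to 100 nM for 3 or 7 days. CDKN2A mRNA quantified by RT-qPCR with SYBR chemistry: 95 °C 30 s, then 40 cycles of 95 °C 5 s and 60 °C 30 s, followed by a melt curve. Expressed as fold change relative to untreated cells; at least two independent experiments, standard errors.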

[3] = species on record: Homo sapiens; assay: Inhibition of DNMT in human KG1 cells assessed as luciferase gene driven CMV promoter demethylation by measuring fold increase in luciferase reactivation at 5 uM after 24 hrs by luciferase reporter gene assay relative to control; type: cell-based
Summary of the method: (§3)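 Leukemia KG-1 cells carrying a stable luciferase gene under a partially methylated CMV promoter, treated in 96-well plates for 24 h. Luciferase signal read by luminescence (Britelite); reactivation fold expressed as ratio to non-treated cells. Mean of three experiments with standard error.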

[4] = biological target: T1, DNA (cytosine-5)-methyltransferase 1 (Homo sapiens, UniProt P26358); assay: Inhibition of full length His-tagged human DNMT1 using SAM/[methyl-3H]SAM assessed as reduction of methylation in biotinylated hemimethylated DNA duplex at 100 uM after 1 hr by scintillation counting method relative to control
T1 sequence (P26358 whole entry): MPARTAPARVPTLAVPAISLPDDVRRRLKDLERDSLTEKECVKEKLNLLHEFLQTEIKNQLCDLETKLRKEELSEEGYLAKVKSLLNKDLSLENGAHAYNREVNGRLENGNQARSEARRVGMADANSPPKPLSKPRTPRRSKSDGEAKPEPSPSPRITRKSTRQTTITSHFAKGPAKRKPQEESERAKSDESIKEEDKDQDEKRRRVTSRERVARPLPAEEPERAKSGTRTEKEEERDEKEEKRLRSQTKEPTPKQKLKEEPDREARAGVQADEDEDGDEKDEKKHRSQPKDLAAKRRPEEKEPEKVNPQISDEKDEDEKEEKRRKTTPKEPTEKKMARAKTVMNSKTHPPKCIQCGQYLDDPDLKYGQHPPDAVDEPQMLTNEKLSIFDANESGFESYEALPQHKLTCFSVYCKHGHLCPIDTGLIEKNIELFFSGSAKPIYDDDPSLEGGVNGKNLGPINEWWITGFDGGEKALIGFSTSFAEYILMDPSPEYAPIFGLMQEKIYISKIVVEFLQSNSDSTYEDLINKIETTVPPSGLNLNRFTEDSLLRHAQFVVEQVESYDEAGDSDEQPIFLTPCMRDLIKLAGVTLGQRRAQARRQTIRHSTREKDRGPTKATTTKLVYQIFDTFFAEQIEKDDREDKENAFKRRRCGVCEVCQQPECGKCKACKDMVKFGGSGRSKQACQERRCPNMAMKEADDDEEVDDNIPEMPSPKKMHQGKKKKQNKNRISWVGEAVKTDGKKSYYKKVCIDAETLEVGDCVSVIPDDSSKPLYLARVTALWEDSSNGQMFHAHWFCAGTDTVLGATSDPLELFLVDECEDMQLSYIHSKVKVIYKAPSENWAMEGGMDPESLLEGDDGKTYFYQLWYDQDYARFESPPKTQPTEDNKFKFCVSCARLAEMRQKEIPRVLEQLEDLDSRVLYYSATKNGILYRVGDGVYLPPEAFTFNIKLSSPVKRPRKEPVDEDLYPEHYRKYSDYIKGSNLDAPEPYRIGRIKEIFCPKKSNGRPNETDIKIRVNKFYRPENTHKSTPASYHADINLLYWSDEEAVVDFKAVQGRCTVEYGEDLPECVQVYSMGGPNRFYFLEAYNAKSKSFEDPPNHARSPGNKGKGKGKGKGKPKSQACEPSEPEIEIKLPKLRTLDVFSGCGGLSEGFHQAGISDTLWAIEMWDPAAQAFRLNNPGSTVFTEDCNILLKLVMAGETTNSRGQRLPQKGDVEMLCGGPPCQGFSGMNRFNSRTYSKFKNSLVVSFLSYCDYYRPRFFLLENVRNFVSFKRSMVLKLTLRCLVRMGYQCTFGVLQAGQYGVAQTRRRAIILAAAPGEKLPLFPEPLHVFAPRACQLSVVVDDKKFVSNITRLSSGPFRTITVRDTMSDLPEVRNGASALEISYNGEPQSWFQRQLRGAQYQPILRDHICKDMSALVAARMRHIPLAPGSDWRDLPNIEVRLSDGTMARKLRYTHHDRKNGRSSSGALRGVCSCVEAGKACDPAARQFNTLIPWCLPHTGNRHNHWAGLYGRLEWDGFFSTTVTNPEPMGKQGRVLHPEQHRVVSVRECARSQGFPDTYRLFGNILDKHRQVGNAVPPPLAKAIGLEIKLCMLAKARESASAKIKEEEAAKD

[5] = species on record: Homo sapiens; assay: Inhibition of DNMT in human KG1 cells assessed as CpG site demethylation at CMV promoter at 5 uM after 24 hrs by NOMe-Seq method relative to control; type: cell-based
Summary of the method: (§4)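 CMV-luc KG-1 acute myeloid leukemia cells in RPMI-1640 with 10% FCS, seeded 2 × 10^5/mL and treated for 24 h at 1 or 5 μM. NOMe-Seq: bisulfite conversion, CMV promoter PCR (40 cycles), cloning and sequencing. CpG methylation and GpC accessibility expressed as ratio of percentage methylated cytosines in treated versus untreated sample.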

[6] = species on record: Homo sapiens; assay: Inhibition of DNMT in human HCT116 cells assessed as induction of CDKN2A mRNA expression at 100 nM after 3 days by RT qPCR method; type: cell-based; summary of the method: as §2
[7] = biological target: T1, DNA (cytosine-5)-methyltransferase 1; assay: Inhibition of full length His-tagged human DNMT1 using SAM/[methyl-3H]SAM assessed as reduction of methylation in biotinylated hemimethylated DNA duplex at 32 uM after 1 hr by scintillation counting method relative to control
[8] = species on record: Homo sapiens; assay: Inhibition of DNMT in human KG1 cells assessed as nucleosome occupancy at CMV promoter by measuring increase in luciferase signal at 5 uM after 24 hrs by NOMe-Seq method relative to control; type: cell-based
[9] = biological target: T2, DNA (cytosine-5)-methyltransferase 3A (Homo sapiens, UniProt Q9Y6K1); assay: Inhibition of human DNMT3A catalytic domain using AdoMet assessed as reduction of methylation in 5'-biotin/3' 6-carboxyfluorescein labeled DNA duplex at CpG site after 1 hr by fluorescence assay
T2 sequence (Q9Y6K1 whole entry, looked up, the tested form may be a part): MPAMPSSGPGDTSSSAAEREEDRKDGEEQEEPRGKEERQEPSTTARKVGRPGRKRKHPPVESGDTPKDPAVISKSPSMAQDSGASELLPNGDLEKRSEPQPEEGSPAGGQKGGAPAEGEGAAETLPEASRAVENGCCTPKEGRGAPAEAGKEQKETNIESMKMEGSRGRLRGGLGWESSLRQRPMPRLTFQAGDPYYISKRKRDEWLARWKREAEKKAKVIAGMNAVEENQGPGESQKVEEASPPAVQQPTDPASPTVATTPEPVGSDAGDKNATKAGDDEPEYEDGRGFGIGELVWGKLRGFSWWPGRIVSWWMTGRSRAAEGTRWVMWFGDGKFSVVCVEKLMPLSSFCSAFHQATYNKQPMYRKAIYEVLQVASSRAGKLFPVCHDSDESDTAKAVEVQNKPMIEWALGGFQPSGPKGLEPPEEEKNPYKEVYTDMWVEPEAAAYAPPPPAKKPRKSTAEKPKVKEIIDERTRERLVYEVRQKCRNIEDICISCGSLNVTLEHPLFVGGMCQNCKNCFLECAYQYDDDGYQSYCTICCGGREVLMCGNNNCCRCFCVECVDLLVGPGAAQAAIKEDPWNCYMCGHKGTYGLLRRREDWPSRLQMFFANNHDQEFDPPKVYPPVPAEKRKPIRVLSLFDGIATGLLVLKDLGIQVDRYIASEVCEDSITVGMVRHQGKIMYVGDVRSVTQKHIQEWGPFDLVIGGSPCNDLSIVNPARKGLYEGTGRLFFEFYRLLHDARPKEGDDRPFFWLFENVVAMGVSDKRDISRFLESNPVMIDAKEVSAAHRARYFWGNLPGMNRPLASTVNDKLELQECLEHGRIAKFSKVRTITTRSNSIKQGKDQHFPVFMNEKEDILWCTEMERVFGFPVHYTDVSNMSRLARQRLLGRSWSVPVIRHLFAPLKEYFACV
Summary of the method: (§5)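 Human full-length DNMT1 and catalytic DNMT3A tested for methylation of a DNA duplex; the paper gives assay details elsewhere. EC50 from a sigmoid dose-response fit with variable Hill slope; reported as median with SE from at least two independent experiments for DNMT1 and three for DNMT3A; DNMT3A curves run in technical duplicates.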

[10] = species on record: Homo sapiens; assay: Inhibition of DNMT in human KG1 cells assessed as luciferase gene driven CMV promoter demethylation by measuring fold increase in luciferase reactivation at 1 uM after 24 hrs by luciferase reporter gene assay relative to control; type: cell-based; summary of the method: as §3
[11] = species on record: Homo sapiens; assay: Inhibition of DNMT in human HCT116 cells assessed as demethylation of CDKN2A promoter at 100 nM after 7 days by COBRA analysis relative to control; type: cell-based; summary of the method: as §1
[12] = system: KG-1; assay: Toxicity in human KG1 cells assessed as effect on cell viability at 5 uM after 24 hrs by ATPLite assay; type: cell-based; settings: kg-1, 24 h
[13] = species on record: Homo sapiens; assay: Inhibition of DNMT in human KG1 cells assessed as luciferase gene driven CMV promoter demethylation by measuring luciferase reactivation at 0.1 uM after 24 hrs by luciferase reporter gene assay; type: cell-based; summary of the method: as §3
[14] = species on record: Homo sapiens; assay: Inhibition of DNMT in human KG1 cells assessed as increase in DNA accessibility by opening the chromatin at 5 uM after 24 hrs by NOMe-Seq method relative to control; type: cell-based; design: scale not given: the % may be the effect or the level left; summary of the method: as §4
[15] = biological target: T2, DNA (cytosine-5)-methyltransferase 3A; assay: Inhibition of human DNMT3A catalytic domain using AdoMet assessed as reduction of methylation in 5'-biotin/3' 6-carboxyfluorescein labeled DNA duplex at CpG site at 32 uM after 1 hr by fluorescence assay relative to control
[16] = biological target: T1, DNA (cytosine-5)-methyltransferase 1; assay: Inhibition of full length His-tagged human DNMT1 using SAM/[methyl-3H]SAM assessed as reduction of methylation in biotinylated hemimethylated DNA duplex after 1 hr by scintillation counting method; summary of the method: as §5
[17] = biological target: T2, DNA (cytosine-5)-methyltransferase 3A; assay: Inhibition of human DNMT3A catalytic domain using AdoMet assessed as reduction of methylation in 5'-biotin/3' 6-carboxyfluorescein labeled DNA duplex at CpG site at 10 uM after 1 hr by fluorescence assay relative to control
[18] = Binding affinity to 265 bp pBS DNA at 0.01 to 10 uM after 15 mins using 3'-end labeled using alpha-[32P]-dATP by DNase I footprinting assay
[19] = Binding affinity to 5'-TATATACGTACGGTGTTTTCACCGTACGTATATA-3' CpG site hairpin duplex DNA (unknown origin) assessed as change in melting temperature at 10 uM
[20] = Binding affinity to 117 bp pBS DNA at 0.01 to 10 uM after 15 mins using 3'-end labeled using alpha-[32P]-dATP by DNase I footprinting assay
[21] = Binding affinity to 5'-TATATACGTACTGTGTTTTCACAGTACGTATATA-3' CpG site hairpin duplex DNA (unknown origin) assessed as change in melting temperature at 10 uM
[22] = Solubility of the compound in RPMI-1640 medium; type: physicochemical
[23] = species on record: Homo sapiens; assay: Inhibition of DNMT in human KG1 cells assessed as luciferase gene driven CMV promoter demethylation by measuring luciferase reactivation at 1 uM after 24 hrs by luciferase reporter gene assay; type: cell-based; summary of the method: as §3
[24] = species on record: Homo sapiens; assay: Inhibition of DNMT in human KG1 cells assessed as luciferase gene driven CMV promoter demethylation by measuring luciferase reactivation at 5 uM after 24 hrs by luciferase reporter gene assay; type: cell-based; summary of the method: as §3
[25] = species on record: Homo sapiens; assay: Inhibition of DNMT in human KG1 cells assessed as CpG site demethylation at CMV promoter at 1 uM after 24 hrs by NOMe-Seq method relative to control; type: cell-based; summary of the method: as §4
[26] = species on record: Homo sapiens; assay: Inhibition of DNMT in human KG1 cells assessed as increase in DNA accessibility by opening the chromatin at 1 uM after 24 hrs by NOMe-Seq method relative to control; type: cell-based; design: scale not given: the % may be the effect or the level left; summary of the method: as §4

Row | Structure (SMILES) | inhibition [4] | inhibition [7] | EC50 [9] | inhibition [15] | EC50 [16] | inhibition [17] | inhibition [1] | fold change (FC) [3] | inhibition [5] | fold change (FC) [8] | fold change (FC) [10] | inhibition [11] | Activity [12] | Activity [14] | also measured
1 | c1ccc2c(NCCNc3ncnc4cc(OCC5CCN(CCNc6ccnc7ccccc67)CC5)ccc34)cccc2c1 | 94% | 86% | 0.3 µM | 90% | 20 µM | 91% |  | 4 |  |  | 4 |  |  |  | solubility [22]: Soluble
2 | Nc1ncn([C@H]2C[C@H](O)[C@@H](CO)O2)c(=O)n1 |  |  |  |  |  |  | 60% |  |  |  |  | 80% |  |  | inhibition [25]: 50%; Activity [26]: 120%

Now from value to compound, other results behind:

Row | inhibition [4] | inhibition [7] | EC50 [9] | inhibition [15] | EC50 [16] | inhibition [17] | Structure (SMILES) | inhibition [1] | fold change (FC) [3] | inhibition [5] | fold change (FC) [8] | fold change (FC) [10] | inhibition [11] | Activity [12] | Activity [14] | also measured
3 | 69% | 24% | 1.1 µM | 83% | 100 µM | 86% | c1ccc(-c2ccc(CNc3ncnc4cc(OCC5CCN(CCNc6ccnc7ccccc67)CC5)ccc34)cc2)cc1 | 20% | 4 | 52% | 4.2 | 4 | 71% | Non-Toxic | 87% | fold change (FC) [2]: 13; Activity [6]: inactive; inhibition [13]: Active
4 | 91% | 25% | 4.4 µM | 98% | 46 µM | 81% | c1ccc(CCCNc2ncnc3cc(OCC4CCN(CCNc5ccnc6ccccc56)CC4)ccc23)cc1 | 32% | 4 | 33% | 4.7 | 4 | 42% | Non-Toxic | 77% | Activity [18]: inactive; Activity [19]: inactive; Activity [20]: inactive; Activity [21]: inactive
5 | 0% | 0% |  | 0% |  | 0% | c1ccc(CCCNc2ncnc3cc(OCC4CCN(CCNc5cccc6ccccc56)CC4)ccc23)cc1 |  |  |  |  |  |  |  |  | inhibition [23]: inactive; inhibition [24]: inactive
